Bioassay records (PubChem BioAssay)
Compounds with a hit are over-represented: about 3.7% of the library has one in this group of screens.
hERG protect – hERG rescue from dofetilide block, primary screen, cell-based, CHO-hERG, FluxOR thallium flux, dofetilide IC70; dofetilide IC70 present; activation (rescue from dofetilide block), less the hit threshold, % at 10 µM; hit rate 0.51% among 310,000;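 active = activation above the mean of controls blocked by dofetilide plus 5 SD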;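 also: thallium influx through hERG after potassium depolarization seen as dye fluorescence rise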
KCNK9 inh – KCNK9 potassium channel inhibitors, primary screen, HEK293 cells, thallium flux; hit rate 1.2% among 310,000; B-score at 10 µM; FluxOR thallium flux fluorescence; active compounds read low; Potassium channel subfamily K member 9 (Homo sapiens), Q9NPC2;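 active = ratio B-score over 3 SD below the library mean, with starting fluorescence within 5 SD of its mean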;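 also: negative B-score means less thallium flux so channel inhibition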
Kir21 inh – inhibitors of mouse Kir2.1 inward-rectifier potassium channel; Inward rectifier potassium channel 2 (Mus musculus), P35561; HEK293-Kir2.1, FluxOR thallium flux fluorescence; active compounds read low; B-score at 10 µM; hit rate 0.85% among 310,000; AID 1672, 2009;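 active = fluorescence ratio B-score at or below minus 3 SD of library scores, with starting-brightness B-score within 2 SD, cut at about -4.2 in these data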;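 also: channel flux triggered by added potassium and thallium sulfate stimulus; B-score of peak minus minimum fluorescence over baseline after thallium stimulus; more negative B-score means stronger Kir2.1 block with less thallium influx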
KCNQ1 inh – inhibitors of human KCNQ1 channel, primary screen, cell-based, thallium flux, high-throughput | Potassium voltage-gated channel subfamily KQT member 1 (Homo sapiens), P51787 | CHO-K1 KCNQ1, FluxOR thallium flux fluorescence; active compounds read high | B-score at 10 µM | hit rate 1.3% among 310,000 | AID 2642, 2010;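 active = compounds whose thallium flux B-score, printed positive for inhibition, exceeds three library SD while starting fluorescence stays within three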;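 also: channel opened by potassium depolarization with thallium stimulus after 20 min compound exposure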
KCNQ1 act – potentiators or activators of KCNQ1 channel, primary screen, cell-based, thallium flux, high-throughput; B-score at 10 µM; CHO-K1 KCNQ1, thallium flux FluxOR fluorescence; active compounds read high; AID 2648, 2010; hit rate 0.35% among 310,000;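 active = fluorescence ratio B-score, a plate-corrected score, at least three library SD, with initial intensity B-score within 5 SD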
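System: CHO-K1 cells stably expressing KCNQ1 / Medium: assay buffer for compound exposure, DMSO matched across wells / Reagent: thallium- and potassium-containing depolarizing buffer / Compound: one concentration, matched DMSO / Incubation: 20 min compound pretreatment at room temperature / Measured by: kinetic FluxOR fluorescence, 10 s baseline plus 110 s post-stimulus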
KCNK3 block – human KCNK3 channel inhibitors, primary screen, CHO cells, FluxOR thallium flux, B-score. FluxOR fluorescence; active compounds read low. B-score at 10 µM. hit rate 0.84% among 340,000. AID 602410, 2012;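 active = B-score under library mean minus 4 SD, starting fluorescence ratio at most library mean plus 5 SD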;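 also: more negative B-score means stronger inhibition of thallium flux through KCNK3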
KCNQ1 block val – KCNQ1 potassium channel inhibitors, confirmation, cell-based, Tl flux, duplicate; inhibition, % at 10 µM; hit rate 93% among 1,600; shares compounds with KCNQ1 inh; KCNQ1 cell line, FluxOR thallium flux fluorescence; AID 588353, 2011;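 active = primary screen active, with duplicate mean exceeding buffer control mean plus 3 SD of buffer wells, cut at about 28% in these data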;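 also: 0% = buffer control ratio and 100% = XE991 inhibitor control ratio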
CHO Tl flux – thallium flux effects in parental CHO cells, counter-screen for KCNQ1 inhibitor project, cell-based, Tl flux; shares compounds with KCNQ1 inh; AID 588366, 2011; hit rate 21% among 1,600; parental CHO-K1, FluxOR thallium flux fluorescence ratio; active compounds read low; zero means no signal rise above baseline; fluorescence ratio (Tl flux) at 10 µM;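 active = mean of duplicate thallium-flux fluorescence ratios in parental host cells more than 5 SD below the buffer control mean, cut at about 0.38 in these data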;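 also: ratio is peak minus minimum fluorescence divided by baseline fluorescence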
KCNQ1 ephys val – KCNQ1 channel inhibitors, confirmation, orthogonal assay, cell-based, automated electrophysiology; shares compounds with KCNQ1 inh; KCNQ1-CHO cells, automated patch clamp current; hit rate 20% among 490; AID 624120, 2012; calls only at 10 µM;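 active = KCNQ1 current drop exceeding 3 SD of negative control wells, seen in both duplicate runs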;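 also: steady state current during a 2 s step from -80 to +40 mV; negative values mean current inhibition and positive values mean potentiation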
KCNQ2 inh – KCNQ2 channel inhibition, selectivity assay for KCNQ1 inhibitor project, cell-based; inhibition, % at 10 µM; hit rate 71% among 1,600; KCNQ2 cells, FluxOR thallium flux fluorescence; shares compounds with KCNQ1 inh;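 active = mean percent inhibition of the KCNQ2 thallium signal more than 5 SD above the buffer-only control wells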;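 also: KCNQ2 expressed in CHO cells; 0% = buffer control wells and 100% = XE-991 inhibitor control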
Target sequence (O88943 whole entry, looked up): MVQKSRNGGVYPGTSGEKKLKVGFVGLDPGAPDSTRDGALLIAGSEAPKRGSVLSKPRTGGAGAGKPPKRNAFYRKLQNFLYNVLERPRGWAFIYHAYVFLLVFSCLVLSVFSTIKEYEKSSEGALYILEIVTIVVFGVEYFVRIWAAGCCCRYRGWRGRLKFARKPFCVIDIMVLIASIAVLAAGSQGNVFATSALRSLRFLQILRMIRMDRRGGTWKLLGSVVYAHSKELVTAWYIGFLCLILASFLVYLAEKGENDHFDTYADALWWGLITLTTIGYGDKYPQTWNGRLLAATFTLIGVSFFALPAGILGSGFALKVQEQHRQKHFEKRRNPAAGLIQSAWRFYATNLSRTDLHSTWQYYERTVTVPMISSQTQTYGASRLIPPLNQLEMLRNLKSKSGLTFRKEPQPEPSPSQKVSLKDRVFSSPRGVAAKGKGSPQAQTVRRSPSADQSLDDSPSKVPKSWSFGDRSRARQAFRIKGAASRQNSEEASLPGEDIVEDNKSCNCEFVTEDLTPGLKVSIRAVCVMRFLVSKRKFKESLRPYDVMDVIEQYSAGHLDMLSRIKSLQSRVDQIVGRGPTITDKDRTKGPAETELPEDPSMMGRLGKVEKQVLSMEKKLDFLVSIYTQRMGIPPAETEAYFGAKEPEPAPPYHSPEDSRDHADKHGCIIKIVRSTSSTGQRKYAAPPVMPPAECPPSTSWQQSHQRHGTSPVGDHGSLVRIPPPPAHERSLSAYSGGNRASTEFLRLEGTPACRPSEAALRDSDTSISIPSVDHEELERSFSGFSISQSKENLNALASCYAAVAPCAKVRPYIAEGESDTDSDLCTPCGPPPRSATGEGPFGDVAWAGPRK
KCNQ1-KCNE1 inh – KCNQ1/KCNE1 channel inhibition, selectivity assay for KCNQ1 inhibitor project, CHO-K1 cells, thallium flux, FluxOR; shares compounds with KCNQ1 inh; inhibition, % at 10 µM; hit rate 77% among 1,600; AID 652147, 2013; FluxOR thallium flux fluorescence;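 active = mean percent inhibition of duplicate wells above the buffer-only control mean plus 3 SD of those controls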;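 also: 0% = buffer only wells and 100% = XE-991 inhibitor control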
* = called active by the depositor; i = inactive; · = no result given.

SMILES	hERG protect	KCNK9 inh	Kir21 inh	KCNQ1 inh	KCNQ1 act	KCNK3 block	KCNQ1 block val	CHO Tl flux	KCNQ2 inh	KCNQ1-KCNE1 inh	others
Cc1c(C(=O)N2CCN(Cc3ccc4c(c3)OCO4)CC2)sc2ncnc(N3CCN(c4ccccc4F)CC3)c12	-19	i	-1.1	i	i	i	·	·	·	·
COc1ccccc1N1C(=O)c2cccc3c(N(C)CCO)ccc(c23)C1=O	-20	i	-6.5	7*	i	i	100*	0.27*	i	i
COc1cc(/C=N/Nc2nc(Nc3ccc(C)cc3)nc(-n3nc(C)cc3C)n2)cc(OC)c1OC	-13	i	-0.61	i	i	i	·	·	·	·
CCOC(=O)c1c(NC(=O)CSc2nc3ccccc3o2)sc(C(C)=O)c1C	-29	i	-0.89	8*	i	i	130*	0.43	108%*	112%*	KCNQ1 ephys val=i
CCC(CO)NCc1cc(OC)c(OCC(=O)NCCc2ccccc2)cc1Br (stereo not drawn)	-13	i	0.2	i	i	i	·	·	·	·
CN(C)c1ccc(NC(=O)CC(NCc2ccccn2)C(=O)O)cc1 (stereo not drawn)	-14	i	0.39	i	i	i	·	·	·	·
CCC(c1nnnn1CCc1ccccc1)N(Cc1ccco1)Cc1cc2cc(C)cc(C)c2[nH]c1=O (stereo not drawn)	-7	i	-0.34	i	i	i	·	·	·	·
Cc1cc(C(=O)CSc2nc3ccc(Cl)cc3[nH]2)c(C)n1CC1CCCO1 (stereo not drawn)	-17	i	-1	8*	i	i	126*	0.47	109%*	121%*	KCNQ1 ephys val=i
CC1C(=O)C(C)C(c2cc(Cl)ccc2O)NC1c1cc(Cl)ccc1O (stereo not drawn)	-16	i	0.16	10*	i	i	84*	0.43	83%*	122%*
Cc1cc(S(=O)(=O)NCc2ccc(N3CCN(C)CC3)cc2)c(C)s1	-10	i	-2	i	i	i	·	·	·	·
Cc1cc(C)c(C#N)c(SCc2ccccc2C)n1	-5	i	-0.74	i	i	i	·	·	·	·
CCc1ccccc1N1CCN(S(=O)(=O)c2ccc(F)c(C)c2)CC1	-14	i	0.82	7*	i	i	91*	0.44	80%*	91%*	KCNQ1 ephys val=i
OCCC1CN(Cc2cccnc2)CCN1CCc1ccccc1 (stereo not drawn)	-17	i	0.25	7*	i	i	0	0.45	i	i
COc1ccc(N=C2SC(CC(=O)Nc3cccc(Cl)c3)C(=O)N2Cc2ccco2)cc1 (stereo not drawn)	-10	i	0.61	12*	i	i	92*	0.43	93%*	136%*	KCNQ1 ephys val=i
O=C(O)C1(c2ccccc2)CCN(S(=O)(=O)c2ccccc2)CC1	1	i	-0.99	i	i	i	·	·	·	·
